Legend:
[1] = Thermodynamic aqueous solubility of the compound in phosphate buffer at pH 7.4; assay type: physicochemical
Procedure, shortened: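 Kinetic and thermodynamic aqueous solubilities were measured in phosphate buffer at pH 7.4.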

[2] = Drug metabolism in mouse liver microsome at 10 uM after 30 mins by LC-MS analysis; assay type: ADME; details: liver microsomes, read-out: Drug metabolism
Cytochrome P450 3A4 = Cytochrome P450 3A4 (Homo sapiens, UniProt P08684); assay: Inhibition of CYP3A4 (unknown origin); assay type: ADME
Cytochrome P450 3A4, sequence (P08684 whole entry): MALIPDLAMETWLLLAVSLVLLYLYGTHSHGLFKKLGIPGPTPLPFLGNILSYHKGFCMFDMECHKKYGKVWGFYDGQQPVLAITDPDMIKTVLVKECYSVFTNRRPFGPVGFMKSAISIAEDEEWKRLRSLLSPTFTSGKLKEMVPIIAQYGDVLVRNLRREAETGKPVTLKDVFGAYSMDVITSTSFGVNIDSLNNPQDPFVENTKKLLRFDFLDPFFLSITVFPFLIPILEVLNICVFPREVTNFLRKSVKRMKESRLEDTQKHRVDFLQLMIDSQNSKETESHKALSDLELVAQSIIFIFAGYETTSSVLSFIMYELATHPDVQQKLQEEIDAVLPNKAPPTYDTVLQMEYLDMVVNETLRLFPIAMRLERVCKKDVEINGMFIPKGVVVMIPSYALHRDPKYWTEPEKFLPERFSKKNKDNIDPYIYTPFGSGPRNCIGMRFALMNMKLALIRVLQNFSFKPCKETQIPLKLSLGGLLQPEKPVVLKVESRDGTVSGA

[3] = Oral bioavailability in NMRI mouse at 0.5 mg/kg; assay type: ADME, organism-based; details: in vivo
[4] = Half life in NMRI mouse at 0.2 mg/kg, iv; assay type: ADME, organism-based; set-up: dose 0.2 mg/kg, route intravenous; details: in vivo
Procedure, shortened: (§1)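 Female NMRI mice (n = 5) given a single iv bolus (0.2 mg/kg per compound) or oral gavage (0.5 mg/kg per compound) as a cassette, in DMSO/PEG 200/water. Serial retro-orbital blood was drawn under isoflurane from 3 animals per route at 0.1 (iv), 0.25 (po), 0.5, 1, 2, 4 and 6 h. Plasma was quantified by LC–MS/MS.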

[5] = Apparent permeability in human Caco2 cells after 2 hrs by LC-MS/MS analysis; assay type: ADME, cell-based, Caco-2; details: caco-2, 2 h
Cytochrome P450 2C9 = Cytochrome P450 2C9 (Homo sapiens, UniProt P11712); assay: Inhibition of CYP2C9 (unknown origin); assay type: ADME
Cytochrome P450 2C9, sequence (P11712 whole entry, the tested form may be a part): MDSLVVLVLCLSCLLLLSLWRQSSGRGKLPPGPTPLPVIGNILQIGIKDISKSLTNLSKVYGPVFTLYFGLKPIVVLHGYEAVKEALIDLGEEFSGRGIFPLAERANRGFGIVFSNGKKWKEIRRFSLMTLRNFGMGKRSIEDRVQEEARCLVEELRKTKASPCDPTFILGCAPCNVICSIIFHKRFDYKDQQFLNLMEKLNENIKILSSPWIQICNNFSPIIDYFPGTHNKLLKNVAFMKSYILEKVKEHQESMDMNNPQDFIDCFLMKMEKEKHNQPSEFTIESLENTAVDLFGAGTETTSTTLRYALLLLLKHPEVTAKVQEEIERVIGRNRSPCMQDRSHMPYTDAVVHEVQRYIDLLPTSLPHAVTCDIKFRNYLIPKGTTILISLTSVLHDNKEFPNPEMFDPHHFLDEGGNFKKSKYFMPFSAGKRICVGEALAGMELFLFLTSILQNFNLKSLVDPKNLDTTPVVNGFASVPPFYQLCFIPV

[6] = target: T1, Poly [ADP-ribose] polymerase tankyrase-1 (Homo sapiens, UniProt O95271); assay: Inhibition of GST-tagged TNKS1 (1023 to 1327 aa) (unknown origin) after 90 mins by HTRF assay
T1 sequence (O95271 whole entry): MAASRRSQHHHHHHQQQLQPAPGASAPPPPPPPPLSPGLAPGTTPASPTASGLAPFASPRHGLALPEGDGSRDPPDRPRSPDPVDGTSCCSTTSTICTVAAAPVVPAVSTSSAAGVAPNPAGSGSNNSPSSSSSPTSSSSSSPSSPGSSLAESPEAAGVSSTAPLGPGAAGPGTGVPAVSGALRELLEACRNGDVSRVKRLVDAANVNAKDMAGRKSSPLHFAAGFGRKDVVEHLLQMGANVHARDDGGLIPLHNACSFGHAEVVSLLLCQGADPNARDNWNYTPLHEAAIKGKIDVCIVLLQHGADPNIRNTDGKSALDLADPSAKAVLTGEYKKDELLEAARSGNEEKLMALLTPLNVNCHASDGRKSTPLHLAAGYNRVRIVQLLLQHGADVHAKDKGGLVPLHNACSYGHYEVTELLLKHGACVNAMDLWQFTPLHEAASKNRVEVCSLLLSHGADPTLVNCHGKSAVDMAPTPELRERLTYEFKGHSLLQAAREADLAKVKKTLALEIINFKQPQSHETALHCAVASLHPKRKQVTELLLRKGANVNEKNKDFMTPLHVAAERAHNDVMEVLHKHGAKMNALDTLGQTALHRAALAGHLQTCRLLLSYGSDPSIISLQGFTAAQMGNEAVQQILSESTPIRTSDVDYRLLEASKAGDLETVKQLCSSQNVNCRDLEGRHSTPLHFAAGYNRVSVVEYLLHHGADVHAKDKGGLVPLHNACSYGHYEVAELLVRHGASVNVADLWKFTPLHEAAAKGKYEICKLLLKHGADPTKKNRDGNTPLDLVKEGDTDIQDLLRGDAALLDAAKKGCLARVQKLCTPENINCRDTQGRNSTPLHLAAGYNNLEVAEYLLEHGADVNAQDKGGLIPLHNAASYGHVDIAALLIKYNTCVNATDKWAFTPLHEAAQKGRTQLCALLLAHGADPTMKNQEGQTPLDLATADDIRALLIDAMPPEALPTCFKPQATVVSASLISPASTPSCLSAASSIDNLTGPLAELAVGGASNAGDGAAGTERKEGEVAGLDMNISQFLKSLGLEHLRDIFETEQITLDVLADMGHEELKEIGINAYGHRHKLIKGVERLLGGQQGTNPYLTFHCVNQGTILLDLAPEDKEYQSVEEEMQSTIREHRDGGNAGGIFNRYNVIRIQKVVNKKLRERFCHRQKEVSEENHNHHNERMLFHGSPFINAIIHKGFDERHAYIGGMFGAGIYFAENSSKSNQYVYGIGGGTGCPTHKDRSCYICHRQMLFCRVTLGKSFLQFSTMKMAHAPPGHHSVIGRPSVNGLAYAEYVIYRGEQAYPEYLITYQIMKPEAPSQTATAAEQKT

[7] = AUC in NMRI mouse at 0.5 mg/kg, po; assay type: ADME, organism-based; set-up: dose 0.5 mg/kg, route oral; details: plasma; procedure, shortened: as §1
[8] = Drug metabolism in human liver microsome at 10 uM after 30 mins by LC-MS analysis; assay type: ADME; details: liver microsomes, read-out: Drug metabolism
[9] = AUC in NMRI mouse at 0.2 mg/kg, iv; assay type: ADME, organism-based; set-up: dose 0.2 mg/kg, route intravenous; details: plasma; procedure, shortened: as §1
[10] = Tmax in NMRI mouse at 0.5 mg/kg, po; assay type: ADME, organism-based; set-up: dose 0.5 mg/kg, route oral; details: in vivo; procedure, shortened: as §1
[11] = target: T2, Poly [ADP-ribose] polymerase tankyrase-2 (Homo sapiens, UniProt Q9H2K2); assay: Inhibition of GST-tagged TNKS2 (873 to 1166 aa) (unknown origin) after 90 mins by HTRF assay
T2 sequence (Q9H2K2 whole entry): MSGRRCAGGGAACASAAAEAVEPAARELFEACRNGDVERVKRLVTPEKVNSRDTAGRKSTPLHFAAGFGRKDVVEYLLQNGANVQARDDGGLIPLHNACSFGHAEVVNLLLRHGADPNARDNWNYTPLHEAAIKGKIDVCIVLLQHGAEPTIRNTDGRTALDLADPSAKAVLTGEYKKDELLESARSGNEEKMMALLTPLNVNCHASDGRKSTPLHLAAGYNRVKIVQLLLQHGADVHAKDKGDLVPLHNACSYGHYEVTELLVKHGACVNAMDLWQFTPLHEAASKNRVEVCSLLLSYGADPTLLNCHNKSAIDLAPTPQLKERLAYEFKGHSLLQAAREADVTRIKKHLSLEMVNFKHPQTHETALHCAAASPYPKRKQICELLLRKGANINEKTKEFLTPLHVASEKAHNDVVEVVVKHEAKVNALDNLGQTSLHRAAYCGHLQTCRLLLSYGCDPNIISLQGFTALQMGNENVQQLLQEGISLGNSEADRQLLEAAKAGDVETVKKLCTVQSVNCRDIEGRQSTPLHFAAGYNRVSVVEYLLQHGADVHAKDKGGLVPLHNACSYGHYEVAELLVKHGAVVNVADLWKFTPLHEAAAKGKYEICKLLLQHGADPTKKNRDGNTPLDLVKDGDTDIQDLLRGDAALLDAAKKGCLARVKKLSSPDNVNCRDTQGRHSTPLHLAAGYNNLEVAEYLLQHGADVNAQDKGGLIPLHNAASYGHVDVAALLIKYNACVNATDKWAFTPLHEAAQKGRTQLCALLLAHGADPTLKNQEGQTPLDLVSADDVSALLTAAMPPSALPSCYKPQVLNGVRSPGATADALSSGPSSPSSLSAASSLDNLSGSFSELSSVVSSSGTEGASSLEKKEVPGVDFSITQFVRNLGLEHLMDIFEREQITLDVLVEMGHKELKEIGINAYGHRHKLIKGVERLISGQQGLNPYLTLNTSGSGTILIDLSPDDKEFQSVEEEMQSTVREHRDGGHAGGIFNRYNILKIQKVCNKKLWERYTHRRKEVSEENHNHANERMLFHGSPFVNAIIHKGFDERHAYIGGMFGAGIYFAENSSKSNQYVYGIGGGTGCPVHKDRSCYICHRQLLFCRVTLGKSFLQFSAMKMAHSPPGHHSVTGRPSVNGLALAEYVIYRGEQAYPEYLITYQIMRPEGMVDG

[12] = Kinetic solubility of the compound in phosphate buffer at pH 7.4; assay type: physicochemical
[13] = Tmax in NMRI mouse at 0.2 mg/kg, iv; assay type: ADME, organism-based; set-up: dose 0.2 mg/kg, route intravenous; details: in vivo; procedure, shortened: as §1
[14] = Clearance in NMRI mouse at 0.2 mg/kg, iv; assay type: ADME, organism-based; set-up: dose 0.2 mg/kg, route intravenous; details: in vivo; procedure, shortened: as §1
[15] = Volume of distribution at steady state in NMRI mouse at 0.2 mg/kg, iv; assay type: ADME, organism-based; set-up: dose 0.2 mg/kg, route intravenous; details: in vivo, read-out: Vdss; procedure, shortened: as §1
cells = assay type: cell-based; details: Homo sapiens, 7dF3

## O=C1NCCC12CCN(c1c(Cl)cncc1-c1ccc(N3CCOCC3)cc1)CC2
[1]
  Therm_solubility: 17 µg/mL
[2]
  metabolised at 0.5 h, 10 µM: 29%
Cytochrome P450 3A4
  IC50: 2100 nM
[3]
  bioavailability: 6%
[4]
  half-life: 18.6 min
[5]
  Papp: 37 ×10⁻⁶ cm/s
Cytochrome P450 2C9
  IC50: 2900 nM
[6]
  IC50: 19000 nM
[7]
  AUC: 7.4 ng·h/mL
[8]
  metabolised at 0.5 h, 10 µM: 20%
[9]
  AUC: 50.8 ng·h/mL
[10]
  Tmax: 15 min
[11]
  IC50: 16000 nM
[12]
  Kinetic_solubility: 164 µM
[13]
  Tmax: 6 min
[14]
  clearance: 65 mL/min/kg
[15]
  Vd: 1.44 L/kg
cells
  IC50: 30 nM

— ChEMBL document CHEMBL3407438, “Discovery of potent, orally bioavailable, small-molecule inhibitors of WNT signaling from a cell-based pathway screen” (J Med Chem, 2015)
